M1 ag – agonists of M1 muscarinic receptor; CHO-M1 cells, Fluo-4 calcium fluorescence, agonist mode; active compounds read high; B-score at 10 µM; 3% of 64,000 active;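 active = fluorescence rise, raw or as B-score row- and column-corrected plate score, outside the 99.7% band of its plate's samples, either direction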
M1 antag – M1 muscarinic receptor (rat) antagonism; 3.4% of 64,000 active; CHO-M1 cells, Fluo-4 calcium, ACh EC80 antagonist mode; active compounds read low; P08482; B-score at 10 µM;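 active = calcium fluorescence response, raw or row-and-column corrected B-score, differing from the plate sample mean either way at a set confidence level, mostly lower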
DAT uptake mod – human DAT dopamine uptake with cocaine, either direction; Q01959; LLC-PK1 hDAT cells, [14C]-dopamine uptake with cocaine IC80; actives deviate in either direction; B-score at 10 µM; 1.3% of 110,000 active; AID 449768;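 active = Z score or B-score, a plate-position-corrected score, falls beyond the plate's 99.7% confidence bounds, in either direction; inactive = both scores lie inside the 99.7% bounds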;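 note: scored against the spread of the other compound wells on the same plate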
Jurkat tox 60K – cytotoxicity toward Jurkat cells; Jurkat E6.1 viability, ATP luminescence, 48 h; inhibition, % at 4 µM; 1.2% of 56,000 active; AID 463;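 active = inhibition above the mean inhibition of all tested compounds plus 3 SD, cut at about 28% in these data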
D1 allo mod – allosteric modulators of human D1 dopamine receptor. P21728. HEK293 D1, CRE-luciferase, dopamine EC30 potentiation; actives deviate in either direction. B-score at 10 µM. 5.9% of 58,000 active. AID 641;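 active = luminescence count or its row- and column-corrected plate score outside the 99.7% band of the plate's sample wells, on either side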
Target sequence (P21728 whole entry, looked up): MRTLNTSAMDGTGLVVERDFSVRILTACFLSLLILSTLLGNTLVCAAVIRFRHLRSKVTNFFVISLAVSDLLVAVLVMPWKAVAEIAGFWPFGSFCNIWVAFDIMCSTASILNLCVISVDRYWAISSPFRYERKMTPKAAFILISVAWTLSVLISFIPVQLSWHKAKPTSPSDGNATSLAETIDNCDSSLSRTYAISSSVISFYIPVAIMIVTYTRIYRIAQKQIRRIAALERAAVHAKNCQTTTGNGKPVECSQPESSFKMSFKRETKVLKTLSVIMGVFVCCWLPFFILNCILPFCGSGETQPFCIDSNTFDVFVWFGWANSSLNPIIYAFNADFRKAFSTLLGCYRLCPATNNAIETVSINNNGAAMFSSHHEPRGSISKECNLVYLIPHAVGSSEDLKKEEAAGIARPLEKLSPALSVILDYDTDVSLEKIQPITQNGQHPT
HEK293 NFkB inh – lowers PMA/ionomycin-induced NF-kB signal in HEK293 cells; HEK-293 NF-kB luciferase reporter, luminescence; inhibition, % at 3 µM; 0.21% of 62,000 active;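 active = inhibition above the mean of all tested compounds plus 3 SD, cut at about 40% in these data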;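 note: 0% = stimulated DMSO wells and 100% = 10 µM reference inhibitor 5653914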
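Reagent: PMA plus ionomycin mix as NF-kB-activating stimulus. Assay system: NF-kB luciferase reporter HEK-293 cells. Technique: luminescence from luciferase substrate reagent. Incubation: 1 h compound pre-incubation, 16 h PMA/ionomycin at 37 °C. Benchmarks: DMSO only as uninhibited control, 10 µM reference inhibitor as full inhibition. Repeats: tested once.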
D1 PAM confirm – D1 receptor (human) allosteric modulation, confirmed; luminescence at 10 µM; 88% of 2,200 active; HEK293 D1 CRE-luciferase, dopamine EC30 potentiation; active compounds read high; shares compounds with D1 allo mod;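 active = luminescence in either of two replicates above the same-plate mean plus 3 SD of the low-dose dopamine control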
D1 ag no DA – secondary test of D1 modulators: activity without dopamine; shares compounds with D1 allo mod; HEK293 D1 CRE-luciferase, luminescence, no dopamine; active compounds read high; luminescence at 10 µM; 0.8% of 1,900 active; AID 646; in the data active = luminescence above about 3900
Isoprot counter – alters isoproterenol CRE-luciferase response in HEK293 cells | shares compounds with D1 allo mod | HEK293 D1 CRE-luciferase, isoproterenol EC30 counter-screen | calls only at 10 µM | 63% of 2,200 active;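 active = luminescence in either replicate above plate mean of wells with a partly effective reference agonist dose plus 3 SD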;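 note: isoproterenol raises cAMP through native beta-adrenoceptor Gs so signal bypasses D1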
* = called active by the depositor; i = inactive; . = no result given; + = active, no number. An excerpt weighted towards active compounds, which were near 7.6% of everything screened.

SMILES	M1 ag	M1 antag	DAT uptake mod	Jurkat tox 60K	D1 allo mod	HEK293 NFkB inh	D1 PAM confirm	D1 ag no DA	Isoprot counter
Clc1ccccc1Nc1c2c(nc3ncnn13)CCC2	0.28	-1.1	-0.8	8	2	20	.	.	.
COc1ccc(C2CC3CC(c4ccccc4)N2O3)cc1 (stereo not drawn)	0.83	0.96	-0.33	9	.	24	.	.	.
COc1cc(CC(=O)Nc2nccs2)cc(OC)c1OC	-1.4	-0.073	0.73	-2	-0.51	1	.	.	.
Cc1nc(CSc2nnc3scc(-c4ccc(Cl)cc4)n23)cs1	-0.049	-0.28	0.18	.	13*	-1	18280*	.	+
CC(=O)c1ccc(NC(=O)c2noc3c2CCCCC3)cc1	0.25	-0.21	.	-6	-2.1	-31	.	.	.
CCC1S/C(=C(\C#N)C(N)=O)N(c2ccc(F)cc2)C1=O (stereo not drawn)	-1	-0.092	-1.1	-5	5*	6	9908*	.	+
Cc1nc(NCc2ccccc2)[nH]c(=O)c1CCC(C)C	0	0	0.46	-4	1	-1	.	.	.
Cc1ccc(SCC(=O)NCCC2=CCCCC2)cc1	.	.	0.18	.	.	.	.	.	.
CC1(C)OC(=O)C(=CNc2ccccc2F)C(=O)O1	-0.24	0.17	.	-3	5.7*	0	9180*	1436	+
Clc1ccc(NCc2nnc3n2CCCCC3)cc1	1.2	0.19	-0.63	4	0.19	17	.	.	.
COc1ccc(OC(=O)c2cn(C)nc2C(F)(F)F)cc1	.	.	-0.25	.	.	.	.	.	.
O=C(c1ccco1)N1CCN(C(=O)c2cc(-c3ccccc3)nc3ccccc23)CC1	.	.	0.17	.	.	.	.	.	.
C=CCOC(=O)C1=C(C)OC(N)=C(C#N)C1c1ccc2c(c1)OCO2 (stereo not drawn)	-0.071	0.44	-0.28	-2	0.16	5	.	.	.
COc1ccc(CC(=O)N2CCN=C2SC)cc1	0.78	0.2	-0.28	1	11*	6	15276*	1524	+
Cc1cc(NC(=O)CCCSc2nc(-c3ccco3)cc(C(F)(F)F)n2)n(-c2ccccc2)n1	.	.	2.5	.	.	.	.	.	.
COCCN(CCOC)S(=O)(=O)c1ccc(C(=O)NCCCN2CCOCC2)cc1	-1.3	0.53	-0.00068	-6	0.44	6	.	.	.
COc1ccc(Br)cc1CNc1ccc(O)cc1	-0.29	-0.16	-0.43	5	-0.63	18	.	.	.
Cc1cc(N2CCN(S(=O)(=O)c3ccc4c(c3)OCCO4)CC2)n2ncnc2n1	0.7	-0.44	0.46	-1	4.1*	-2	6428*	1504	i
CCCCSc1nc(CCC)cc(=O)[nH]1	1.6	0.0098	-0.13	.	5.3*	.	15600*	1616	+
CCOc1ccc2oc(-c3ccccc3)c(C(=O)O)c2c1	0	-0.46	1.8	2	-0.96	2	.	.	.
O=C(Nc1ccc(F)cc1)N1CCOCC1	0.094	1.1	-0.93	-6	5.4*	1	5328	1472	i
CCOc1cc(C2/C(=C(\O)c3cc(C)ccc3C)C(=O)C(=O)N2CCN(C)C)ccc1O (stereo not drawn)	-1.2	0.58	0.36	.	-0.36	23	.	.	.
CC1=C(C(=O)OCc2ccc3c(c2)OCO3)C(c2ccccc2OCc2ccccc2)NC(=O)N1 (stereo not drawn)	.	.	-0.71	.	.	.	.	.	.
COCCCN1C(=O)C(=O)/C(=C(/O)c2ccccc2)C1c1ccc(N(C)C)cc1 (stereo not drawn)	-0.013	-0.063	-1.6	-1	-0.87	14	.	.	.
O=C(CN1CCN(c2ccccn2)CC1)Nc1ccc(Cl)c(C(F)(F)F)c1	-0.12	0.29	0.069	2	5.5*	5	7388	1768	i
SMILES	M1 ag	M1 antag	DAT uptake mod	Jurkat tox 60K	D1 allo mod	HEK293 NFkB inh	D1 PAM confirm	D1 ag no DA	Isoprot counter
COc1ccc(-c2nc(-c3cccs3)c(-c3cccs3)[nH]2)cc1O	1.4	-0.3	2	6	2.8*	3	7608	1828	i
CNc1nc(SCc2ccccc2)nc(N2CCOCC2)n1	0.15	-0.076	0.18	-1	11*	15	24896*	1672	+
COCCCNC(=O)CN(Cc1ccc(Cl)cc1)S(C)(=O)=O	0.62	-0.12	-0.87	6	9.2*	23	5504	1488	i
Cc1ccc(C)c(S(=O)(=O)C(C#N)c2nc3ccccc3nc2N2CCCC2)c1 (stereo not drawn)	-1	-0.21	0.62	2	-1.8	0	.	.	.
CCOC(=O)C1=C(C)NC(C)=C(C(=O)OCC)C1C(=O)OCC(=O)c1ccc2c(c1)OCCO2	0.27	-0.94	1.4	3	10*	1	7616*	1608	+
CCSc1oc(-c2ccco2)nc1S(=O)(=O)c1ccccc1	0.052	-0.41	0.29	.	3*	15	24204*	1844	+
CCN1C(=O)c2c(C)nc3ccccc3c2C1=O	-0.44	0.043	0.12	-5	16*	-4	15840*	1572	+
O=C(c1cccc(-c2nnc(-c3ccccc3)o2)c1)N1CCCCC1	0.16	0	1.5	-2	7.9*	-29	12576*	1552	+
CN(C)c1ccc(/C(=N\O)c2ccccc2)cc1	1.8	-0.13	0.73	-2	3.6*	10	16920*	2132	+
O=C(CSCc1c(Cl)cccc1Cl)NCc1ccco1	.	.	0.096	.	.	.	.	.	.
CCOCCCn1c(=NC(=O)c2cccnc2)c(C(=O)OCC)cc2c(=O)n3ccccc3nc21	1.3	-0.55	0.38	-7	3.3*	17	10440*	1560	+
CC(C)CC(=O)N1CCN(S(=O)(=O)c2ccc(F)cc2)CC1	0.39	-0.41	-1.9	-10	0.14	15	.	.	.
CC(C)Nc1nc(SCC(=O)Nc2ccccc2)nc(N2CCOCC2)n1	-1.5	0.66	0.012	1	14*	17	20560*	1624	+
COc1cc(-c2nn3c(Cc4ccccc4)nnc3s2)cc(OC)c1OC	-0.55	0.046	0.56	0	4*	9	9884*	1660	+
CCOc1ncccc1C(=O)Oc1ccc2c(c1)OCO2	-1.1	1.7	0.68	-7	3.2*	2	8328*	2048	+
Cn1c(-c2cc3ccc(OC(=O)C(C)(C)C)cc3oc2=O)nc2ccccc21	.	.	1.6	.	.	.	.	.	.
Nc1nc(-c2ccc(Cl)cc2)cc(C(F)(F)F)n1	0.86	-0.17	-0.0098	0	19*	24	19568*	1592	+
Clc1ccc(OCc2nnc3n2N=C(c2ccc4c(c2)OCCO4)CS3)c(Cl)c1	0.44	0.27	-0.31	3	4*	-3	9040*	1568	+
N#Cc1ccccc1Cn1c(=O)n(Cc2ccc(C(=O)NCc3ccco3)cc2)c(=O)c2ccccc21	-0.74	0.9	0.18	-4	4.4*	22	18988*	1796	+

Source: PubChem BioAssay
